Source: PubChem
PTEN del growth – PTEN-deleted cell growth suppression; HCT116 PTEN-null viability, CellTiter-Glo, 60 h; hits give low values; 140,000 tested, 1.2% active; viability, % at 10 µM; AID 827;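 active = viability at or below a set limit, 4 SD under the median of all tested compounds, cut at about 3.7% in these data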;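 also: PTEN knockout HCT116 line with beta catenin targeted HCT116 as companion control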
Fibroblast inh – blocks proliferation of human lung fibroblasts; LL 47 human lung fibroblast viability, ATP luminescence; hits give low values; 85,000 tested, 1.1% active; viability, % at 10 µM;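 active = viability at or below 50% in the single dose screen; inactive = viability above 50%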;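 also: compound exposure lasted 72 h before the ATP readout; 100% = median luminescence of untreated cell-only wells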
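Benchmarks: Cell-only wells, no compound | Test system: LL 47 human lung fibroblasts, passage 12 or lower | Input: 1,150 cells/well | Measured by: CellTiter-Glo luminescence measuring cellular ATP | Medium: IMEM, 15% FBS supplement | Schedule: Overnight attachment after seeding, then 72 h compound exposure at 37 °C | Doses: Compound addition at 0.1% DMSO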
bCat KO growth – beta-catenin-lacking colon tumor cell growth suppression | 140,000 tested, 1.5% active | viability, % at 10 µM | HCT116 beta-catenin knockout viability, CellTiter-Glo, 60 h; hits give low values;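 active = viability at or under a set limit, the compound median less 4 SD, cut at about 6% in these data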;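 also: 0% = Hyamine 1622 control at 20 µM and 100% = untreated cell control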
HUVEC inhibit – human endothelial cell proliferation inhibition. HUVEC proliferation, CellTiter-Glo luminescence, 72 h; hits give low values. viability, % at 10 µM (by protocol). 86,000 tested, 1.1% active. AID 648;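 active = viability at or below 30%; inactive = viability above 30%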;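 also: 100% = median luminescence of DMSO-only cell control wells on each plate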
H69AR inhibit – blocks growth of human H69AR lung tumor cells. H69AR lung tumor viability, ATP luminescence, 72 h; hits give low values. viability, % at 10 µM. 85,000 tested, 6% active. AID 598;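 active = viability at or below 40%; inactive = viability above 40%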;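 also: multidrug resistant small cell line overexpressing MRP-1 efflux transporter; 100% = mean luminescence of untreated control wells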
Numbers without * were called inactive; . = no result shown. Many of the other results were omitted from the sample, so hits are more common in it than they were.

SMILES	PTEN del growth	Fibroblast inh	bCat KO growth	HUVEC inhibit	H69AR inhibit
CCOC(=O)c1c(NC(=S)NC(=O)c2ccc(Cn3cc(Cl)cn3)o2)sc2c1CCCCC2	6	.	2.4*	.	.
COC(=O)c1ccc(N2CCCCC2)c(NS(=O)(=O)c2ccc(C)cc2)c1	53	101	35	90	77
COc1ccc(OC)c(C2=NOC(C(=O)NCc3ccco3)C2)c1 (configuration not stated)	64	95	72	80	33*
Cc1oc(-c2ccc(Cl)cc2)nc1CN1CCCC(C(=O)NCc2ccccn2)C1 (configuration not stated)	72	111	68	102	71
O=C(NO)c1ccc(C(=O)N(C2CCCCC2)C2CCCCC2)cc1	71	86	67	83	14*
CN1CCN(C(=O)c2cc3c(n(-c4ccccc4)c2=O)CC(C)(C)CC3=O)CC1	102	101	95	103	100
Cc1ccc(NC2=C(Cl)C(=O)OC2OC(=O)c2ccco2)c(C)c1 (configuration not stated)	57	94	53	81	51
CC(=O)N1CCN(c2ccc(NC(=O)c3ccc(C(C)(C)C)cc3)cc2)CC1	6	97	5.9*	51	34*
O=C(Nc1ccc(-c2nc3c(ccc4ccccc43)o2)cc1)c1ccco1	16	40*	19	69	19*
CCN1CCN(c2ncc(C(=O)Nc3cc(Cl)c(OC)cc3OC)c3ccccc23)CC1	76	85	76	18*	23*
CCCCCCCCNC(C)C(O)c1ccc(SC(C)C)cc1 (configuration not stated)	1.3*	4.0*	1.6*	2.6*	1.7*
CCc1ccc(-c2nc(C(N)=O)c3[nH]c(=O)n(-c4ccccc4OC)c3n2)cc1	26	37*	39	39	16*
C=CCN(c1ccccc1)S(=O)(=O)c1ccc(Cl)c(C(=O)OCC(=O)c2[nH]c(C)c(C(C)=O)c2C)c1	99	.	96	.	.
CCOc1ccc(C2Nc3ccc4ccccc4c3-c3c2c(=O)oc2ccccc32)cc1 (configuration not stated)	4	.	2.7*	.	.
O=C(COC(=O)C12CC3CC(CC(C3)C1)C2)Nc1ccc([N+](=O)[O-])cc1Cl	90	.	94	.	.
COCCCNCCCOc1ccc(Cl)cc1C(C)(C)C	3.1*	.	4.0*	.	.
COc1cc(C(=O)Nc2cc(-c3nc4cc(C)ccc4o3)ccc2C)cc(OC)c1OC	88	58	97	43	30*
COc1ccc(-c2nc3cnccn3c2Nc2ccc3c(c2)OCO3)cc1	64	84	70	78	24*
Cc1ccc2[nH]c(=O)c(CN(Cc3ccco3)C(=O)c3cccs3)cc2c1	91	95	91	92	83
Cc1ccccc1N=Nc1ccc(O)c2ncccc12	11	.	16	.	.
Cc1ccc(NC(=O)/C=C/c2ccc([N+](=O)[O-])s2)c(C)c1	1.1*	.	2.6*	.	.
Cc1ccc2c(c1)[nH]c1c(N3CCN(Cc4ccc5c(c4)OCO5)CC3)ncnc12	.	107	.	69	65
Cc1cc(NC(=O)Nc2cccc(C(F)(F)F)c2)no1	85	99	80	87	98
COc1ccc(-n2nc(C(=O)Nc3ccc4c(c3)OCO4)c3c4ccccc4n(C)c3c2=O)cc1	.	93	.	88	85
O=C(c1ccco1)N1CCN(C(c2ccccc2Cl)c2nnnn2Cc2cccs2)CC1 (configuration not stated)	55	73	59	80	33*
SMILES	PTEN del growth	Fibroblast inh	bCat KO growth	HUVEC inhibit	H69AR inhibit
CCc1ccc(OCC(=O)N2CCN=C2c2ccccc2)cc1	82	102	86	107	105
O=C(c1ccco1)N1CCN(C(=O)N2c3ccccc3Sc3ccccc32)CC1	14	50	14	38	32*
CN(C)c1ccc(/C=C/C(O)=C2/C(=O)N(C)C3(C)CC2c2ccccc2O3)cc1 (configuration not stated)	52	96	56	91	21*
O=C(NC1CCCCC1)C(c1ccccc1)N(Cc1ccc2c(c1)OCO2)C(=O)c1cnsn1 (configuration not stated)	69	84	88	87	38*
CC(OC(=O)C1CCN(S(=O)(=O)c2ccc(Cl)cc2)CC1)C(=O)N1CCc2ccccc21 (configuration not stated)	102	108	95	103	89
COc1ccc(-n2nc(C(=O)Nc3ccc(OC)c(OC)c3)c3c4ccccc4n(C)c3c2=O)cc1	3.5*	77	3.7*	30	9.2*
CCc1nnc(NC(=O)c2ccc(S(=O)(=O)N3CCCc4ccccc43)cc2)o1	14	67	18	58	20*
COc1cccc(NC(=O)COC(=O)c2cccnc2)c1	102	103	96	90	99
CN(C)c1ccc2c(c1)OC(N)=C(C#N)C2c1cccc(F)c1 (configuration not stated)	9	55	10	31	25*
CC1CN(c2nc(-c3ccc(Br)cc3)nnc2-c2ccccc2)CC(C)N1 (configuration not stated)	1.0*	.	0.9*	.	.
